Assay results as given in ChEMBL document CHEMBL1177725, “6-(3,4-dichlorophenyl)-1-[(methyloxy)methyl]-3-azabicyclo[4.1.0]heptane: a new potent and selective triple reuptake inhibitor” (J Med Chem, 2010).
pIC50, pKi: −log10 of the molar value.

How the values were obtained:
Rattus norvegicus [1] = assay: Ex vivo SERT occupancy in Sprague-Dawley rat striatum at 10 mg/kg, po […] by autoradiography; assay type: functional
Cytochrome P450 1A2 = molecular target: T1, Cytochrome P450 1A2 (Homo sapiens, UniProt P05177); assay: Inhibition of human CYP1A2 after 10 mins; assay type: ADME
T1 sequence (P05177 whole entry): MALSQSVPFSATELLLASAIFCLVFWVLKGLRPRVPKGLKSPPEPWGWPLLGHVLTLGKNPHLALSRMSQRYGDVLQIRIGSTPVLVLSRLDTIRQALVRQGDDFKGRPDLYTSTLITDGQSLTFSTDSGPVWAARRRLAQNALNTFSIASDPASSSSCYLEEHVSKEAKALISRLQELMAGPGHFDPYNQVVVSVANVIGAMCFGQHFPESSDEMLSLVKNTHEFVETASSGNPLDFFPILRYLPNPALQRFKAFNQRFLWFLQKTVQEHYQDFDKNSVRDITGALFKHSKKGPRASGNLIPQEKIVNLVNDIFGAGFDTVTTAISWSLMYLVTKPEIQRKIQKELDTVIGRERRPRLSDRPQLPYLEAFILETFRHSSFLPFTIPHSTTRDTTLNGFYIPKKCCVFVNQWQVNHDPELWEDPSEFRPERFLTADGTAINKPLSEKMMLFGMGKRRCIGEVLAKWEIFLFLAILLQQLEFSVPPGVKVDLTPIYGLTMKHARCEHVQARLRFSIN
Summary of the method: (§1)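 Recombinant human CYP bactosomes (0.1 mg/mL) were pre-incubated 10 min at 37 °C in 50 mM phosphate pH 7.4 with compound (0.1–10 μM) and a fluorogenic substrate. Substrates: ethoxyresorufin 0.5 μM (1A2), FCA 50 μM (2C9), BMC 10 μM (2C19), MMC 10 μM (2D6), DEF 1 μM or 7-BQ 25 μM (3A4). Adding an NADPH-regenerating system started the reaction, and metabolite fluorescence was read over 10 min. The IC50 came from rate as percent of control; miconazole served as positive control, with triplicates.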

[2] = molecular target: Sodium-dependent dopamine transporter (Rattus norvegicus, UniProt P23977); assay: Displacement of [3H]WIN-35428 from DAT in rat striatum after 2 hrs by liquid scintillation counting
[3] = molecular target: T2, Sodium-dependent noradrenaline transporter (Homo sapiens, UniProt P23975); assay: Displacement of [3H]nisoxetine from human recombinant NET by SPA
Summary of the method: (§2)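 SPA binding on BacMam-expressed human transporter membranes (SERT 6, NET 40, DAT 20 μg/mL) with SPA beads (1 mg/mL SERT; 2 mg/mL NET, DAT), 0.02% Pluronic F-127. Radioligands: 3 nM [3H]citalopram (SERT), 10 nM [3H]nisoxetine (NET), 10 nM [3H]WIN-35,428 (DAT). Buffer 20 mM HEPES, 145 mM NaCl, 5 mM KCl, pH 7.4; overnight, room temperature; imager read; four-parameter fit, Cheng-Prusoff pKi.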

[4] = molecular target: T3, Sodium-dependent serotonin transporter (Homo sapiens, UniProt P31645); assay: Inhibition of [3H]serotonin reuptake at human SERT expressed in pig LLCPK cells after 1 hr; assay type: cell-based
Summary of the method: (§3)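 Uptake SPA on stably transfected LLCPK cells with SPA beads (1.5 mg/mL SERT, NET; 2 mg/mL DAT) and 0.02% Pluronic F-127 in 20 mM HEPES, 145 mM NaCl, 5 mM KCl, pH 7.4. Cells/well: SERT 25 000, NET 50 000, DAT 75 000. Started by adding 35 nM [3H]serotonin, 45 nM [3H]noradrenalin or 75 nM [3H]dopamine (solutions added); 1 h, room temperature; four-parameter fit; n = 3.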

[5] = molecular target: T3, Sodium-dependent serotonin transporter; assay: Displacement of [N-methyl-3H]citalopram from human recombinant SERT expressed in pig LLCPK cells after 2 hrs by liquid scintillation counting; assay type: cell-based
Rattus norvegicus [6] = assay: Ex vivo SERT occupancy in Sprague-Dawley rat cortex at 0.03 mg/kg, po after 1 hr by autoradiography; assay type: functional
Summary of the method: (§4)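 Oral dosing in rats. SERT occupancy was taken from [3H]citalopram binding to brain cortex prepared 1 h after administration.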

Rattus norvegicus [7] = assay: Ex vivo SERT occupancy in Sprague-Dawley rat dorsal raphe at 10 mg/kg, po […] by autoradiography; assay type: functional
[8] = molecular target: Sodium-dependent dopamine transporter (Mus musculus, UniProt Q61327); assay: Displacement of [3H]WIN-35428 from DAT in mouse brain; assay type: tissue-based
Rattus norvegicus [9] = assay: Ex vivo SERT occupancy in Sprague-Dawley rat cortex at 1 mg/kg, po after 1 hr by autoradiography; assay type: functional; summary of the method: as §4
[10] = molecular target: T4, Sodium-dependent dopamine transporter (Homo sapiens, UniProt Q01959); assay: Displacement of [N-methyl-3H]WIN-35428 from human recombinant DAT expressed in pig LLCPK cells after 2 hrs by liquid scintillation counting; assay type: cell-based
Cytochrome P450 2C19 = Cytochrome P450 2C19 (Homo sapiens, UniProt P33261); assay: Inhibition of human CYP2C19 after 10 mins; assay type: ADME; summary of the method: as §1
Transporter = Transporter (Rattus norvegicus, UniProt Q63380); assay: Displacement of [3H]nisoxetine from NET in rat hippocampus after 2 hrs by liquid scintillation counting; assay type: tissue-based
Summary of the method: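 Rat hippocampus membranes (40 μg protein/well), competition filtration binding run as for human recombinant NET: 1.5 nM [3H]nisoxetine, test compound added from 100x DMSO solution, 10 μM desipramine for nonspecific binding. Incubated for 2 h at room temperature, filtered on PEI-presoaked GF/B, and washed with ice-cold 0.9% NaCl. Read by scintillation counting; four-parameter logistic pIC50 converted to pKi by Cheng-Prusoff.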

Rattus norvegicus [11] = assay: Ex vivo SERT occupancy in Sprague-Dawley rat cortex at 0.1 mg/kg, po after 1 hr by autoradiography; assay type: functional
[12] = molecular target: Sodium-dependent noradrenaline transporter (Mus musculus, UniProt O55192); assay: Displacement of [3H]nisoxetine from NET in mouse brain; assay type: tissue-based
Rattus norvegicus [13] = assay: Ex vivo SERT occupancy in Sprague-Dawley rat substantia nigra at 10 mg/kg, po […] by autoradiography; assay type: functional
[14] = Blood clearance in rat; assay type: ADME, organism-based
[15] = Volume of distribution in rat; assay type: ADME, organism-based; conditions: in vivo
[16] = Ratio of drug level in brain to blood in rat; assay type: ADME, tissue-based
[17] = molecular target: Sodium-dependent serotonin transporter (Rattus norvegicus, UniProt P31652); assay: Displacement of [3H]-citalopram from SERT in rat cortex after 2 hrs by liquid scintillation counting
[18] = molecular target: T2, Sodium-dependent noradrenaline transporter; assay: Inhibition of [3H]noradrenalin reuptake at human NET expressed in pig LLCPK cells after 1 hr; assay type: cell-based; summary of the method: as §3
[19] = molecular target: T4, Sodium-dependent dopamine transporter; assay: Displacement of [3H]WIN-35428 from human recombinant DAT by SPA; summary of the method: as §2
Cytochrome P450 3A4 = Cytochrome P450 3A4 (Homo sapiens, UniProt P08684); assay: Inhibition of human CYP3A4 after 10 mins; assay type: ADME; summary of the method: as §1
Rattus norvegicus [20] = assay: Ex vivo SERT occupancy in Sprague-Dawley rat superior coulliculus at 10 mg/kg, po […] by autoradiography; assay type: functional
Rattus norvegicus [21] = assay: Ex vivo SERT occupancy in Sprague-Dawley rat cortex at 20 mg/kg, po after 1 hr by autoradiography; assay type: functional; summary of the method: as §4
[22] = Oral bioavailability in rat; assay type: ADME, organism-based; conditions: in vivo
[23] = Half life in rat; assay type: ADME, organism-based; conditions: in vivo
Rattus norvegicus [24] = assay: Ex vivo SERT occupancy in Sprague-Dawley rat cortex at 0.3 mg/kg, po after 1 hr by autoradiography; assay type: functional; summary of the method: as §4
Rattus norvegicus [25] = assay: Ex vivo SERT occupancy in Sprague-Dawley rat cortex at 3 mg/kg, po after 1 hr by autoradiography; assay type: functional; summary of the method: as §4
[26] = molecular target: Sodium-dependent serotonin transporter (Mus musculus, UniProt Q60857); assay: Displacement of [3H]-citalopram from SERT in mouse cortex after 2 hrs by liquid scintillation counting
Summary of the method: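 Mouse cortex membranes (7 μg protein/well) were incubated 2 h at room temperature with [³H]citalopram, added at 0.25 nM. Test compound came from a 100× DMSO solution. Nonspecific binding was defined with 10 μM fluoxetine (final). Bound ligand was collected by filtration on PEI-presoaked GF/B filters, washed with ice-cold 0.9% NaCl and scintillation counted. A four-parameter logistic fit gave pIC50, converted to pKi by Cheng-Prusoff.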

Cytochrome P450 2D6 = Cytochrome P450 2D6 (Homo sapiens, UniProt P10635); assay: Inhibition of human CYP2D6 after 10 mins; assay type: ADME; summary of the method: as §1
Rattus norvegicus [27] = assay: Ex vivo SERT occupancy in Sprague-Dawley rat cortex at 10 mg/kg, po after 1 hr by autoradiography; assay type: functional; summary of the method: as §4
[28] = molecular target: T4, Sodium-dependent dopamine transporter; assay: Inhibition of [3H]dopamine reuptake at human DAT expressed in pig LLCPK cells after 1 hr; assay type: cell-based; summary of the method: as §3
[29] = molecular target: T3, Sodium-dependent serotonin transporter; assay: Displacement of [3H]citalopram from human recombinant SERT by SPA; summary of the method: as §2
[30] = molecular target: T2, Sodium-dependent noradrenaline transporter; assay: Displacement of [N-methyl-3H]nisoxetine from human recombinant NET expressed in pig LLCPK cells after 2 hrs by liquid scintillation counting; assay type: cell-based
Cytochrome P450 2C9 = Cytochrome P450 2C9 (Homo sapiens, UniProt P11712); assay: Inhibition of human CYP2C9 after 10 mins; assay type: ADME; summary of the method: as §1

T2 sequence (P23975 whole entry): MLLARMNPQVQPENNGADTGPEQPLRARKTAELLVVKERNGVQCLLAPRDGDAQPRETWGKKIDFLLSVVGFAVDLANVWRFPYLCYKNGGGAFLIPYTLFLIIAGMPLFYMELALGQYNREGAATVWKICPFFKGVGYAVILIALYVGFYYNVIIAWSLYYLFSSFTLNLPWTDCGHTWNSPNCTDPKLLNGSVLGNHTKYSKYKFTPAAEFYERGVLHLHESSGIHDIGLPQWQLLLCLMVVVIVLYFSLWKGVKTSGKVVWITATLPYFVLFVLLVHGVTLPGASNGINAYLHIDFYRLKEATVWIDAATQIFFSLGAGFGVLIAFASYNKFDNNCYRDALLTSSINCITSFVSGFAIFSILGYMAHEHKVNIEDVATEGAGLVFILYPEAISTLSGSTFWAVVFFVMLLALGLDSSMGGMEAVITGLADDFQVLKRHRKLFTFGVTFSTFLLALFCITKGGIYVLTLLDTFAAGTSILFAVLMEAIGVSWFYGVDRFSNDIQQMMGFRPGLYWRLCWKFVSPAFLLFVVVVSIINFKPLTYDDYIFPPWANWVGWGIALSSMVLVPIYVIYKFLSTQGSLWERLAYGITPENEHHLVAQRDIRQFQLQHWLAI
T3 sequence (P31645 whole entry): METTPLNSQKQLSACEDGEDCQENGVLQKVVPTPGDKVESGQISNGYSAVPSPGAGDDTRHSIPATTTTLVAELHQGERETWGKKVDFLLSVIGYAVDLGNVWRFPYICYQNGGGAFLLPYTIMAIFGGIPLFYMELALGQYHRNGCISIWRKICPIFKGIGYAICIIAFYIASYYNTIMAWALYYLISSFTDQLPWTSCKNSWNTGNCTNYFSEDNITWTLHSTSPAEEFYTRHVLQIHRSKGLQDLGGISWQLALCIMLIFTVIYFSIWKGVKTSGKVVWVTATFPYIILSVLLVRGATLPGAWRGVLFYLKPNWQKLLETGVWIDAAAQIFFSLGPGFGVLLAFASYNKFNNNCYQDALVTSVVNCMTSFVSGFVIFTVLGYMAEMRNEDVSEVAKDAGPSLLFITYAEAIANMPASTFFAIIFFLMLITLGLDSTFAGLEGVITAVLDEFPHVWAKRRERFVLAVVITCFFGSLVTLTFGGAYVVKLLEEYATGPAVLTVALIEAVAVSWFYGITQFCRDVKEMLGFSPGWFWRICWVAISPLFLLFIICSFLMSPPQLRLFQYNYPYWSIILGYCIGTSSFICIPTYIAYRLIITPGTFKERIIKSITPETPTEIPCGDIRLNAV
T4 sequence (Q01959 whole entry): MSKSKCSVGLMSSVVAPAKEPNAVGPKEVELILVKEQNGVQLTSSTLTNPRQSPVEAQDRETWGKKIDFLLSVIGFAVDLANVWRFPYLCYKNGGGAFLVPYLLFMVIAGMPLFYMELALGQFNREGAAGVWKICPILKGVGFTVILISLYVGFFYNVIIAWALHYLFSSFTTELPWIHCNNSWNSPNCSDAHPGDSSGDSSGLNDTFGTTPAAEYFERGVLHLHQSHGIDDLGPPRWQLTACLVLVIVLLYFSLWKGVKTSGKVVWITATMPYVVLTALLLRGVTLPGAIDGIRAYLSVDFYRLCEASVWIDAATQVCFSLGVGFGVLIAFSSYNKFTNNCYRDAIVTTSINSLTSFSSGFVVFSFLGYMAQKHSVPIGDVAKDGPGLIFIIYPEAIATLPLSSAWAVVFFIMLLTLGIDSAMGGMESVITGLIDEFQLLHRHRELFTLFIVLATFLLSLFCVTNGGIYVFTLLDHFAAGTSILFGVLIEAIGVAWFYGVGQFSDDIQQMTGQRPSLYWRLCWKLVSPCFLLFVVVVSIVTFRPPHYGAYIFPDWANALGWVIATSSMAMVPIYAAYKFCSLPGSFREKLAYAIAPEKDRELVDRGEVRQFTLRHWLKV
Chain of Sodium-dependent serotonin transporter (Rattus norvegicus, UniProt P31652) (P31652 whole entry): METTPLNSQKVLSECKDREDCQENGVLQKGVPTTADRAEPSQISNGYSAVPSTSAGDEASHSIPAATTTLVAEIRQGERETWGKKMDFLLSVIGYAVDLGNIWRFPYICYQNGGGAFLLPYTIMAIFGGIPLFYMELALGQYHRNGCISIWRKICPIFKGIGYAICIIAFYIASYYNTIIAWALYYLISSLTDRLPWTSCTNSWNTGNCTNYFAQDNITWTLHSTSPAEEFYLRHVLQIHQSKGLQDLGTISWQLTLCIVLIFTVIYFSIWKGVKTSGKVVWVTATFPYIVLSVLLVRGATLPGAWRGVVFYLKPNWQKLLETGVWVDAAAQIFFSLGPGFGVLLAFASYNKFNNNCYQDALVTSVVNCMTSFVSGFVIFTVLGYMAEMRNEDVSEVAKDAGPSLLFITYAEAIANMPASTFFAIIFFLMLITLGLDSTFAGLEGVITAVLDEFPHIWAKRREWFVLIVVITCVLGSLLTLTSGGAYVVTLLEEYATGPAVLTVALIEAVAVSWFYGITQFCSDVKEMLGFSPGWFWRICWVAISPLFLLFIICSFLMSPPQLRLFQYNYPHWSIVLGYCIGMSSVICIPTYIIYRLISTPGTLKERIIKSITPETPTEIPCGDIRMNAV
Chain of Cytochrome P450 2C19 (P33261 whole entry): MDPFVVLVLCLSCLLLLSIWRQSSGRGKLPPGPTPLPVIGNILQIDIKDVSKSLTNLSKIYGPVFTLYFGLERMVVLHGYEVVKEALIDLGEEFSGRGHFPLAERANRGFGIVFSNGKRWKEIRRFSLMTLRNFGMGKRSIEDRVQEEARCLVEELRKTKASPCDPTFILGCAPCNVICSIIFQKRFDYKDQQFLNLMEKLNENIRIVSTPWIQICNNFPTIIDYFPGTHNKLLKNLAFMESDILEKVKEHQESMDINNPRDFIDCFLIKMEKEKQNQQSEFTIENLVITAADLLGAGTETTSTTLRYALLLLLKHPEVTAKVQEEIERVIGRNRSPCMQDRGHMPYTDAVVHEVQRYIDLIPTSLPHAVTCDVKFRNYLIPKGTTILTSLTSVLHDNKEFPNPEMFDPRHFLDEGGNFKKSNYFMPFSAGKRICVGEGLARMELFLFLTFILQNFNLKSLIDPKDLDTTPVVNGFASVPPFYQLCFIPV
Chain of Transporter (Q63380 whole entry): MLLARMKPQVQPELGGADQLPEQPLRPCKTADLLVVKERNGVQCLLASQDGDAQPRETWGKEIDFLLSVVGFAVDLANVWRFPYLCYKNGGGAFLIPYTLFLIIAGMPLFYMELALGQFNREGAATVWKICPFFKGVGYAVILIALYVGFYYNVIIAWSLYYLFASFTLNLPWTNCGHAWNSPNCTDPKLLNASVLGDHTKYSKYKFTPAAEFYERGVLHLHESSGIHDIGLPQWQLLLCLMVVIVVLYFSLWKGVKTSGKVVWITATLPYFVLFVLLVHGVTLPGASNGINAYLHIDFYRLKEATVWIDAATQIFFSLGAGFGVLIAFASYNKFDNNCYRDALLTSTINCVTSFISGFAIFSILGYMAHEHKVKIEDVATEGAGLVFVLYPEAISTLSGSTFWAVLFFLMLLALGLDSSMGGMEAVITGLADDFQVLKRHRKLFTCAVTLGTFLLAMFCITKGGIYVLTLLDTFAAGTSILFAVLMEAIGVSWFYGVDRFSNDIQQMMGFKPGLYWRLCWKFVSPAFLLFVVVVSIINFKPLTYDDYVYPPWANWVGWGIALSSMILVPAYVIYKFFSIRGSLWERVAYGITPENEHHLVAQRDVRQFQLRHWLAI
Chain of Cytochrome P450 3A4 (P08684 whole entry): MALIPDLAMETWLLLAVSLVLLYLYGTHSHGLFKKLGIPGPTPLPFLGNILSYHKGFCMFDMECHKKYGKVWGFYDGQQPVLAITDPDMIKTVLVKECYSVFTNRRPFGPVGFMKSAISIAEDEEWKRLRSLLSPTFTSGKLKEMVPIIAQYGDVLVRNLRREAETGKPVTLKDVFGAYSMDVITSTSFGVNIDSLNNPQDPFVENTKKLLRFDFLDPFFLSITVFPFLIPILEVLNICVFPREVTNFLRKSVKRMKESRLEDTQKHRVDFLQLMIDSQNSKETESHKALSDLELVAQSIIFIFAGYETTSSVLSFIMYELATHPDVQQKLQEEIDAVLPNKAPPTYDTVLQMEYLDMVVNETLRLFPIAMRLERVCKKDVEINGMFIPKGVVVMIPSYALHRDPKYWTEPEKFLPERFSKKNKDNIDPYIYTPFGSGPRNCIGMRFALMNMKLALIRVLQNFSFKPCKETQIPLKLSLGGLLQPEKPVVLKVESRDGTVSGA
Chain of Sodium-dependent dopamine transporter (Rattus norvegicus, UniProt P23977) (P23977 whole entry): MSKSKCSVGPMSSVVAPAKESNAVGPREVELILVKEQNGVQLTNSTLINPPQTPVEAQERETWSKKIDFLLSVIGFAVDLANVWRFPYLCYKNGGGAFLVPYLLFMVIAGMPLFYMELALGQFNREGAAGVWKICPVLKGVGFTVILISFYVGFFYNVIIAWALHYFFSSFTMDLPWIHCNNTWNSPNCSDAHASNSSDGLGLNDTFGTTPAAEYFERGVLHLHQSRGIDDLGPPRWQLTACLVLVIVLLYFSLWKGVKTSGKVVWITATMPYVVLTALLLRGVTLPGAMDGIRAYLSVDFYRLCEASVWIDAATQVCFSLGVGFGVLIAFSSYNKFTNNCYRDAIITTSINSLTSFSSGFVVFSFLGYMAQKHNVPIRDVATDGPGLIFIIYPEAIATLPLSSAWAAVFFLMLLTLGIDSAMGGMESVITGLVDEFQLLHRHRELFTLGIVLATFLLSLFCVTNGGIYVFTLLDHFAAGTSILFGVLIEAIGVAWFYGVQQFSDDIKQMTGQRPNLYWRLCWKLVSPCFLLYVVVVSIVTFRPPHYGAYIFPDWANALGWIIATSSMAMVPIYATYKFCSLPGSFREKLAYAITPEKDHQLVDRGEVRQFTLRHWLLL
Chain of Sodium-dependent dopamine transporter (Mus musculus, UniProt Q61327) (Q61327 whole entry): as the sequence (P23977 whole entry) above, with S21P, A57V, A194S, H600R, L619V counted along it

In the case of COC[C@@]12CNCC[C@]1(c1ccc(Cl)c(Cl)c1)C2 (relative stereo; 17) [GSK1360707], the Activity (Rattus norvegicus [1]) was “>=95%”, the pIC50 (Cytochrome P450 1A2) was 5.00 and the pKi [2] was 8.00. It also gave a pKi [3] of 7.92, a pIC50 [4] of 8.40 and a pKi [5] of 9.20. The Activity (Rattus norvegicus [6]) was 4.6%, the Activity (Rattus norvegicus [7]) was 87.92% and the pKi [8] was 8.00. It also gave an Activity (Rattus norvegicus [9]) of 58.2%, a pKi [10] of 8.00 and a pIC50 (Cytochrome P450 2C19) of 5.00. It also gave a pKi (Transporter) of 8.60, an Activity (Rattus norvegicus [11]) of 12.6% and a pKi [12] of 8.80. The Activity (Rattus norvegicus [13]) was “>=95%”, the clearance [14] was 48 mL/min and the Vd [15] was 5.8 L/kg. It also gave a Kp [16] of 6.3, a pKi [17] of 8.90 and a pIC50 [18] of 8.70. For the same compound, the pKi [19] was 7.92, the pIC50 (Cytochrome P450 3A4) was 5.00 and the Activity (Rattus norvegicus [20]) was “>=95%”. It also gave an Activity (Rattus norvegicus [21]) of 98.2%, a bioavailability [22] of 54% and a half-life [23] of 1.7 h. For the same compound, the Activity (Rattus norvegicus [24]) was 36.3%, the Activity (Rattus norvegicus [25]) was 82.8% and the pKi [26] was 8.80. For the same compound, the pIC50 (Cytochrome P450 2D6) was 5.52, the Activity (Rattus norvegicus [27]) was “>=95%” and the pIC50 [28] was 8.70. For the same compound, the pKi [29] was 8.98, the pKi [30] was 8.10 and the pIC50 (Cytochrome P450 2C9) was 5.00.
